Assay results as given in ChEMBL document CHEMBL1146365, “Synthesis and biological evaluation of new N-(2-hydroxy-4(or 5)-nitro/aminophenyl)benzamides and phenylacetamides as antimicrobial agents” (2007).
Values after ≈ are worked out from the molar mass of the structure shown.

How the values were obtained:
Klebsiella pneumoniae [1] = test: Antibacterial activity against Klebsiella pneumoniae isolate assessed after 24 hrs by serial dilution method; assay type: functional
Procedure, shortened: (§1)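 Strains were subcultured twice on MHA at 37 °C overnight. Inoculum was diluted from McFarland 0.5 to 10^5 cfu/ml, giving 10^4 cfu/ml in wells. Solvent, medium and organism-only controls were included. Incubated 37 °C, humid chamber, 24 h, in triplicate. MIC = lowest concentration with no macroscopic growth.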

Pseudomonas aeruginosa [2] = test: Antibacterial activity against Pseudomonas aeruginosa isolate assessed after 24 hrs by serial dilution method; assay type: functional; procedure, shortened: as §1
Escherichia coli [3] = test: Antibacterial activity against Escherichia coli isolate assessed after 24 hrs by serial dilution method; assay type: functional; procedure, shortened: as §1
Bacillus subtilis [4] = test: Antibacterial activity against Bacillus subtilis ATCC 6633 assessed after 24 hrs by serial dilution method; assay type: functional; details: ATCC 6633, 24 h; procedure, shortened: as §1
Staphylococcus aureus [5] = test: Antibacterial activity against Staphylococcus aureus ATCC 25923 assessed after 24 hrs by serial dilution method; assay type: functional; details: ATCC 25923, 24 h; procedure, shortened: as §1
Candida albicans [6] = test: Antifungal activity against Candida albicans ATCC 10231 assessed after 48 hrs by serial dilution method; assay type: functional; details: ATCC 10231, 48 h
Procedure, shortened: (§2)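 Broth microdilution per CLSI M27-A in RPMI-1640 with L-glutamine, MOPS-buffered pH 7, with 2-fold compound dilutions. Yeasts were subcultured twice on SDA at 35 °C for 24–48 h. Inoculum was diluted from McFarland 0.5 to 10^4 cfu/ml, giving 10^3 cfu/ml in wells. Incubated 35 °C, humid chamber, 48 h, in triplicate. MIC = lowest concentration with no macroscopic growth.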

Candida albicans [7] = test: Antifungal activity against Candida albicans isolate assessed after 48 hrs by serial dilution method; assay type: functional; procedure, shortened: as §2
Escherichia coli [8] = test: Antibacterial activity against Escherichia coli ATCC assessed after 24 hrs by serial dilution method
Klebsiella pneumoniae [9] = test: Antibacterial activity against Klebsiella pneumoniae RSHM 574 assessed after 24 hrs by serial dilution method
Bacillus subtilis [10] = test: Antibacterial activity against drug-resistant Bacillus subtilis assessed after 24 hrs by serial dilution method
Pseudomonas aeruginosa [11] = test: Antibacterial activity against Pseudomonas aeruginosa ATCC […] assessed after 24 hrs by serial dilution method
Staphylococcus aureus [12] = test: Antibacterial activity against drug-resistant Staphylococcus aureus assessed after 24 hrs by serial dilution method

SMILES	MIC (Klebsiella pneumoniae [1]) [µg/mL]	MIC (Pseudomonas aeruginosa [2]) [µg/mL]	MIC (Escherichia coli [3]) [µg/mL]	MIC (Bacillus subtilis [4]) [µg/mL]	MIC (Staphylococcus aureus [5]) [µg/mL]	MIC (Candida albicans [6]) [µg/mL]	MIC (Candida albicans [7]) [µg/mL]	MIC (Escherichia coli [8]) [µg/mL]	MIC (Klebsiella pneumoniae [9]) [µg/mL]	MIC (Bacillus subtilis [10]) [µg/mL]	MIC (Pseudomonas aeruginosa [11]) [µg/mL]	MIC (Staphylococcus aureus [12]) [µg/mL]
Nc1ccc(O)c(NC(=O)c2ccc(F)cc2)c1	125 (≈ 508 µM)	125 (≈ 508 µM)	125 (≈ 508 µM)	62.5 (≈ 254 µM)	15.6 (≈ 63.4 µM)	62.5 (≈ 254 µM)	62.5 (≈ 254 µM)	125 (≈ 508 µM)	62.5 (≈ 254 µM)	62.5 (≈ 254 µM)	62.5 (≈ 254 µM)	15.6 (≈ 63.4 µM)
Nc1ccc(NC(=O)Cc2ccc(Cl)cc2)c(O)c1	250 (≈ 903 µM)	125 (≈ 452 µM)	125 (≈ 452 µM)	250 (≈ 903 µM)	62.5 (≈ 226 µM)	125 (≈ 452 µM)	125 (≈ 452 µM)	125 (≈ 452 µM)	125 (≈ 452 µM)	62.5 (≈ 226 µM)	125 (≈ 452 µM)	31.2 (≈ 113 µM)
CC(C)(C)c1ccc(C(=O)Nc2ccc(N)cc2O)cc1	125 (≈ 440 µM)	62.5 (≈ 220 µM)	125 (≈ 440 µM)	15.6 (≈ 54.9 µM)	15.6 (≈ 54.9 µM)	62.5 (≈ 220 µM)	62.5 (≈ 220 µM)	125 (≈ 440 µM)	125 (≈ 440 µM)	7.8 (≈ 27.4 µM)	62.5 (≈ 220 µM)	7.8 (≈ 27.4 µM)
CCc1ccc(C(=O)Nc2cc(N)ccc2O)cc1	62.5 (≈ 244 µM)	125 (≈ 488 µM)	125 (≈ 488 µM)	62.5 (≈ 244 µM)	15.6 (≈ 60.9 µM)	62.5 (≈ 244 µM)	62.5 (≈ 244 µM)	125 (≈ 488 µM)	62.5 (≈ 244 µM)	31.2 (≈ 122 µM)	62.5 (≈ 244 µM)	15.6 (≈ 60.9 µM)
Nc1ccc(O)c(NC(=O)Cc2ccc(F)cc2)c1	250 (≈ 961 µM)	250 (≈ 961 µM)	250 (≈ 961 µM)	15.6 (≈ 59.9 µM)	62.5 (≈ 240 µM)	250 (≈ 961 µM)	125 (≈ 480 µM)					
Nc1ccc(NC(=O)Cc2ccc(Br)cc2)c(O)c1	125 (≈ 389 µM)	250 (≈ 778 µM)	125 (≈ 389 µM)	125 (≈ 389 µM)	125 (≈ 389 µM)	125 (≈ 389 µM)	250 (≈ 778 µM)	125 (≈ 389 µM)	125 (≈ 389 µM)	125 (≈ 389 µM)	250 (≈ 778 µM)	31.2 (≈ 97.3 µM)
O=C(Nc1ccc([N+](=O)[O-])cc1O)c1ccc(Br)cc1	125 (≈ 371 µM)	250 (≈ 742 µM)	250 (≈ 742 µM)	3.9 (≈ 11.6 µM)	7.8 (≈ 23.1 µM)	250 (≈ 742 µM)	125 (≈ 371 µM)	62.5 (≈ 185 µM)	125 (≈ 371 µM)	1.95 (≈ 5.78 µM)	250 (≈ 742 µM)	500 (≈ 1480 µM)
O=C(Nc1cc([N+](=O)[O-])ccc1O)c1ccc(F)cc1	125 (≈ 453 µM)	125 (≈ 453 µM)	125 (≈ 453 µM)	3.9 (≈ 14.1 µM)	7.8 (≈ 28.2 µM)	62.5 (≈ 226 µM)	62.5 (≈ 226 µM)	125 (≈ 453 µM)	31.2 (≈ 113 µM)	62.5 (≈ 226 µM)	62.5 (≈ 226 µM)	15.6 (≈ 56.5 µM)
OC(Cn1cncn1)(Cn1cncn1)c1ccc(F)cc1F [FLUCONAZOLE]						4 (≈ 13.1 µM)	512 (≈ 1670 µM)					
Cc1ccc(CC(=O)Nc2cc(N)ccc2O)cc1	250 (≈ 975 µM)	250 (≈ 975 µM)	250 (≈ 975 µM)	15.6 (≈ 60.9 µM)	31.2 (≈ 122 µM)	125 (≈ 488 µM)	125 (≈ 488 µM)					
CC1COc2c(N3CCN(C)CC3)c(F)cc3c(=O)c(C(=O)O)cn1c23 (stereo not drawn) [OFLOXACIN]	64 (≈ 177 µM)		32 (≈ 88.6 µM)	> 4100	> 4100				64 (≈ 177 µM)	32 (≈ 88.6 µM)	8 (≈ 22.1 µM)	> 4100
